Test results: publication PMC7474130 (Journal of Pharmaceutical Analysis, 2020)
Like-named read-outs stand apart in the source and are kept apart here.

How the values were obtained:
[1] = assay type: in vivo, Male Sprague-Dawley (SD) rats; details: plasma; for AUC0-t / AUC0-∞: IM rats, oral ZSS aqueous extract 6.8 g/kg, mean ± SD, n = 6; for Cmax / Tmax / half-life: male, Sprague-Dawley, rat, po, 6.8 g/kg
How it was run: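 Male SD rats (220 ± 20 g) made insomniac with PCPA 400 mg/kg i.p. daily for three days (suspended in 0.5% CMC-Na); six rats. Plasma (3500 × g, 10 min, 4 °C) was held at −80 °C. Analysis used UHPLC-Q-Orbitrap-MS with internal standards and non-compartmental parameters.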

[2] = assay type: in vivo, Male Sprague-Dawley (SD) rats; details: for Cmax / half-life: male, Sprague-Dawley, rat, po, 6.8 g/kg
How it was run: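 Untreated male SD rats (220 ± 20 g; six) were housed at 25 ± 3 °C and 45 ± 5% humidity with free access to food and water. Plasma was analysed by UHPLC-Q-Orbitrap-MS (IS, 1/concentration2-weighted calibration), with non-compartmental analysis.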

[3] = Stability of analytes in rat plasma under different storage conditions; assay type: in vitro ADME
How it was run: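 Blank rat plasma spiked at three QC concentrations, five replicates each. Plasma (100 μL) was precipitated with three volumes of acetonitrile plus IS, vortexed 5 min, centrifuged at 13,000 × g for 10 min at 4 °C, then dried under nitrogen. It was reconstituted in initial mobile phase and re-centrifuged. Extracts were held in the auto-sampler at 4 °C, then 3 μL injected. Quantitation used analyte/IS peak-area ratios on a 1/concentration2-weighted linear calibration.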

[4] = NC rats, oral ZSS aqueous extract 6.8 g/kg, plasma, mean ± SD, n = 6
[5] = extracted plasma QC samples, 4 °C for 12 h (auto-sampler), high QC level
[6] = extracted plasma QC samples, 4 °C for 12 h (auto-sampler), low QC level
[7] = extracted plasma QC samples, 4 °C for 12 h (auto-sampler), middle QC level
[8] = rat plasma, Frozen for 30 days (−80 °C), high QC level
[9] = rat plasma, Frozen for 30 days (−80 °C), low QC level
[10] = rat plasma, Frozen for 30 days (−80 °C), middle QC level
[11] = rat plasma, Three freeze-thaw cycles, high QC level
[12] = rat plasma, Three freeze-thaw cycles, low QC level
[13] = rat plasma, Three freeze-thaw cycles, middle QC level

Compound | AUC0-t [1] [μg/L･h] | AUC0-∞ [1] [μg/L･h] | Cmax [1] [ng/mL] | Tmax [1] [min] | half-life [1] [min] | AUC0-t [2, 4] [μg/L･h] | AUC0-∞ [2, 4] [μg/L･h] | Cmax ([2]; plasma) [ng/mL] | half-life ([2]; plasma) [min] | Stability, Accuracy (RE, %) [3, 5] [%] | Stability, Accuracy (RE, %) [3, 6] [%] | Stability, Accuracy (RE, %) [3, 7] [%] | Stability, Accuracy (RE, %) [3, 8] [%] | Stability, Accuracy (RE, %) [3, 9] [%] | Stability, Accuracy (RE, %) [3, 10] [%] | Stability, Accuracy (RE, %) [3, 11] [%] | Stability, Accuracy (RE, %) [3, 12] [%] | Stability, Accuracy (RE, %) [3, 13] [%] | also measured
COc1cc2c(cc1O)C(Cc1ccc(O)cc1)NCC2 (stereo not drawn) [Coclaurine, coclaurine] | 0.91 ± 0.26 | 0.93 ± 0.28 | 2.48 ± 0.98 | 13.8 ± 5.4 | 24.6 ± 16.8 | 1.08 ± 0.30 | 1.13 ± 0.27 | 1.98 ± 0.82 | 27 ± 10.2 | 7.71 | 14.88 | 3.35 | −1.99 | 14.76 | 9.58 | 8.75 | 11.85 | 9.48 | Tmax [2, 4]: 16.2 ± 5.4 min
COc1ccc2c(c1O)-c1c(O)c(OC)cc3c1[C@H](C2)[N+](C)(C)CC3 [Magnoflorine, magnoflorine] | 45.13 ± 24.46 | 51.87 ± 23.75 | 35.1 ± 13.7 | 12 ± 4.2 | 161 ± 76.8 | 54.56 ± 21.90 | 69.51 ± 28.52 | 40.6 ± 12.7 | 190 ± 118 | 11.25 | −4.56 | −11.99 | 9.01 | −14.77 | 0.05 | 8.06 | −5.49 | 5.31 | 
COc1cc2oc(-c3ccc(O)cc3)cc(=O)c2c(O)c1[C@@H]1O[C@H](CO)[C@@H](O)[C@H](O)[C@H]1O [swertisin] |  |  |  |  |  |  |  |  |  |  |  |  |  |  |  |  |  |  | concentration in rat plasma ([2]; after oral administration of ZSS aqueous extract): too low for detection; content in bile and feces ([2]; after oral administration of ZSS aqueous extract, data not open): high content
